Converted amounts (≈) assume the structure as drawn.
Columns and labels:
[1] = Half life in rat liver microsomes by HPLC analysis in presence of NADPH; assay type: ADME
In short: (§1)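 Male mouse or rat liver microsomes. Each run was done in triplicate, with a matching control that had no cofactor added. Samples were taken at set times, and the remaining non-degraded compound was quantified by analytical HPLC peak area. Half-life was calculated from linear plots.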

[2] = Thermodynamic solubility in PBS buffer at 1 mg after 12 hrs by HPLC analysis; assay type: physicochemical; settings: read-out: Therm_solubility
In short: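 Solubility was measured in PBS, with the dissolved compound quantified by HPLC. The HPLC setup has a lower detection limit.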

U2OS = assay: Cytotoxicity against human U2OS cells assessed as reduction in cell viability after 72 hrs by celltiter Glo assay; assay type: functional, cell-based
In short: (§2)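 Antiproliferative IC50 was determined against viable cells using a luminescent ATP read-out.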

MDA-MB-231 = assay: Cytotoxicity against human MDA-MB-231 cells assessed as reduction in cell viability after 72 hrs by celltiter Glo assay; assay type: functional, cell-based; settings: MDA-MB-231, 72 h; in short: as §2
[3] = Half life in mouse liver microsomes by HPLC analysis in presence of NADPH; assay type: ADME; in short: as §1
Liver = assay: Drug metabolism in mouse liver microsomes assessed as position 4/6 CH3 cleavage by LC-MS analysis; assay type: ADME
Liver microsome = assay: Drug metabolism in rat liver microsomes assessed as position 4/6 CH3 cleavage by LC-MS analysis; assay type: ADME
HeLa = assay: Cytotoxicity against human HeLa cells assessed as reduction in cell viability after 24 hrs by MTT assay; assay type: functional, cell-based
[4] = Cytotoxicity against human SCC114 cells assessed as reduction in cell viability after 24 hrs by MTT assay; assay type: functional, cell-based; settings: SCC114, 24 h

| half-life [1] [min] | solubility thermodynamic at 12 h [2] [µg/mL] | half-life [3] [min] | Drug metabolism (Liver) | Drug metabolism (Liver microsome) | SMILES | IC50 (U2OS) [µM] | IC50 (MDA-MB-231) [µM] | IC50 (HeLa) [µM] | IC50 [4] [µM] |
| --- | --- | --- | --- | --- | --- | --- | --- | --- | --- |
| 53 | < 0.3 | 31 |  |  | COc1cc(OC(F)F)c(Cl)c2c1C(=O)[C@@]1(O2)C(OCc2ccccc2)=CC(=O)C[C@H]1C | 5.56 | 5.34 |  |  |
|  |  |  | metabolite_detected | metabolite_detected | [2H]C([2H])([2H])OC1=CC(=O)C[C@@H](C)[C@]12Oc1c(Cl)c(OC)cc(OC)c1C2=O |  |  |  |  |
| 449 | > 1000 | 339 |  |  | COc1cc(OC)c2c(c1Cl)O[C@]1(C2=O)C(OCc2ccccc2)=C/C(=N\OCC(=O)O)C[C@H]1C | 14.1 | 10.1 |  |  |
| 26 | < 0.3 | 11 |  |  | COc1cc(OC(F)F)c2c(c1Cl)O[C@]1(C2=O)C(OCc2ccccc2)=CC(=O)C[C@H]1C | 14.3 | 11.8 |  |  |
| 60 | 0.3 (≈ 0.7 µM) | 27 |  |  | COc1cc(OC)c2c(c1Cl)O[C@]1(C2=O)C(OCc2ccccc2)=CC(=O)C[C@H]1C | 1.45 | 1.62 |  |  |
| 57 | 3 (≈ 6.76 µM) | 45 |  |  | COc1cc(OC)c2c(c1Cl)O[C@]1(C2=O)C(OCc2ccccc2)=C/C(=N\O)C[C@H]1C | 1.61 | 1.29 |  |  |
| 58 | 7.7 (≈ 21.8 µM) | 37 |  |  | COC1=CC(=O)C[C@@H](C)[C@]12Oc1c(Cl)c(OC)cc(OC)c1C2=O [GRISEOFULVIN] | 22.4 | 25.3 | 75 | 35 |
